Data from ChEMBL document CHEMBL2331099, “Design, synthesis and aromatase inhibitory activities of novel indole-imidazole derivatives” (Bioorg Med Chem Lett, 2013).

Assays:
[1] = target: T1, Aromatase (Homo sapiens, UniProt P11511); test: Inhibition of human placental microsome aromatase after 30 mins by ELISA
T1 sequence (P11511 whole entry): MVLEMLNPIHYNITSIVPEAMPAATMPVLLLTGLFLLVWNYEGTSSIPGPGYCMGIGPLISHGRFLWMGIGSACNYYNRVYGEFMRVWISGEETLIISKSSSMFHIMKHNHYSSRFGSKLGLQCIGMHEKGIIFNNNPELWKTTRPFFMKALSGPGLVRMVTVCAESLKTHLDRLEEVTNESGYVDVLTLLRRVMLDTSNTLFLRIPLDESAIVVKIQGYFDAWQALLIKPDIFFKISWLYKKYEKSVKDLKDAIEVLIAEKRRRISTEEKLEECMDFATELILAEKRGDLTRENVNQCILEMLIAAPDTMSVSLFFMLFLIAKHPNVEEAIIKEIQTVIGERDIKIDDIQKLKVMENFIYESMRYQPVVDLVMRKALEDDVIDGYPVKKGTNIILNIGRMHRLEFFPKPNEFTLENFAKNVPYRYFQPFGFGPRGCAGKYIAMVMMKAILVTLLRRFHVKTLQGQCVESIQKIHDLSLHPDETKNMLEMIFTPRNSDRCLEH
Summary of the method: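 Aromatase (P450 arom) source: human placental microsomes. Activity read as estrone formed, quantified by a commercial estrone enzyme immunoassay (ELISA). Values are means of at least three experiments, each run in triplicate.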

[2] = target: T1, Aromatase; test: Ratio of letrozole IC50 to compound IC50 for human placental microsome aromatase
Summary of the method: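 Both IC50s come from the human placental microsome aromatase assay with estrone measured by ELISA. Each IC50 is the mean of at least three experiments, each run in triplicate.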

| Compound | IC50 [1] [nM] | Ratio IC50 [2] |
| --- | --- | --- |
| COc1ccc2cc(Cn3ccnc3)n(-c3ccc(F)cc3)c2c1 | 48.9 | 0.3378 |
| COc1ccc(-n2c(Cn3ccnc3)cc3ccc(Cl)cc32)cc1 | 203 | 0.0813 |
| COc1ccc(-n2c(Cn3ccnc3)cc3ccccc32)cc1 | 77.4 | 0.2137 |
| Cc1ccc2cc(Cn3ccnc3)n(-c3ccccc3)c2c1 | 21.4 | 0.7728 |
| COc1ccc(-n2c(Cn3ccnc3)cc3ccc(C)cc32)cc1 | 139 | 0.1192 |
| Cc1ccc2cc(Cn3ccnc3)n(-c3ccc(C#N)cc3)c2c1 | 27 | 0.612 |
